Experimental data taken from ChEMBL document CHEMBL1132193, “Fluorescent pseudo-peptide linear vasopressin antagonists: design, synthesis, and applications” (J Med Chem, 1999).
Where a SMILES comes first, the peptide text is derived from it. [ ]: non-standard residue; d: D form. The star is where a group is joined. X1 = O=C(Cc1ccc(O)cc1)*

Key:
Oxytocin receptor = molecular target: T1, Oxytocin receptor (Homo sapiens, UniProt P30559); assay: The inhibition constant (Ki(nM)) by displacement of [125I]- HO-LVA radiolabeled ligand using membranes of CHO cells of human Oxytocin receptor; format: cell membranes
T1 sequence (P30559 whole entry): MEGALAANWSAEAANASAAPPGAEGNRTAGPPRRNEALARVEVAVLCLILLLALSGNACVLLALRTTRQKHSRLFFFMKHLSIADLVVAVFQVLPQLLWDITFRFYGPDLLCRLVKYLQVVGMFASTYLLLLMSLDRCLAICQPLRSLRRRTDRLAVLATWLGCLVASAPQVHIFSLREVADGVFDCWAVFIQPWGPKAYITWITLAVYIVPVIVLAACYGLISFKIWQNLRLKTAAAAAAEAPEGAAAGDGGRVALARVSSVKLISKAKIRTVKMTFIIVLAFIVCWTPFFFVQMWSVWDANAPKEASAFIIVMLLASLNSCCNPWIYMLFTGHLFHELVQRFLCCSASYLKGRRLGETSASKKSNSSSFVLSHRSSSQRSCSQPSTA

Vasopressin V1b receptor [1] = molecular target: T2, Vasopressin V1b receptor (Homo sapiens, UniProt P47901); assay: The inhibition constant (Ki(nM)) by displacement of [125I]- HO-LVA radiolabeled ligand using membranes of CHO cells of human Vasopressin V1b receptor; format: cell membranes
T2 sequence (P47901 whole entry): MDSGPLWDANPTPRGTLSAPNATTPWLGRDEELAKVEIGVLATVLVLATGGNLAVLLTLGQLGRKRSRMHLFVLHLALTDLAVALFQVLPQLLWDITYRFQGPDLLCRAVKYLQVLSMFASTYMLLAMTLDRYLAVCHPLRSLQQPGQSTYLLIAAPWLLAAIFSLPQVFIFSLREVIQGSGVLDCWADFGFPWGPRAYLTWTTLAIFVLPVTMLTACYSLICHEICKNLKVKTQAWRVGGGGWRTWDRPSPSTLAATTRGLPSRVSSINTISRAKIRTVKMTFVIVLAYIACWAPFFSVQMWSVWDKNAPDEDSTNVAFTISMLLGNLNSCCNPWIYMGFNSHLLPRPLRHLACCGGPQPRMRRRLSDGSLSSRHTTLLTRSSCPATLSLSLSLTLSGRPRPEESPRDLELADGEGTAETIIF
In short: (§1)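 Human V1b receptor in CHO cell membranes; competition against 1 nM [125I]HO-LVA. Membranes at 0.5–1 μg protein/assay, 1 h at 30 °C. Competitor spanned 1 pM to 10 μM; nonspecific binding with 1 μM unlabeled ligand. Ki = IC50/(1+[*L]/Kd) by nonlinear least-squares fit, ≥3 assays in triplicate.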

Vasopressin V2 receptor [2] = molecular target: T3, Vasopressin V2 receptor (Homo sapiens, UniProt P30518); assay: The inhibition constant (Ki(nM)) by displacement of [125I]- HO-LVA radiolabeled ligand using membranes of CHO cells of human Vasopressin V2 receptor; format: cell membranes
Vasopressin V1a receptor = Vasopressin V1a receptor (Homo sapiens, UniProt P37288); assay: Displacement of [125I]- HO-LVA from human Vasopressin V1a receptor in membranes of CHO cells; format: cell membranes
In short: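 CHO membranes expressing human V1a receptor (0.5–1 μg protein/assay), 50–70 pM [125I]HO-LVA. Incubated 1 h at 30 °C, equilibrium by 30 min. Competitor 1 pM to 10 μM; 1 μM unlabeled ligand defined nonspecific binding. Ki = IC50/(1+[*L]/Kd), nonlinear least-squares; at least three assays in triplicate.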

Vasopressin V1b receptor [3] = molecular target: T2, Vasopressin V1b receptor; assay: Compound was tested for its ability to displace [125I]- HO-LVA ligand from human Vasopressin V1b receptor in the membranes of CHO cells; format: cell membranes; in short: as §1
Vasopressin V2 receptor [4] = molecular target: T3, Vasopressin V2 receptor; assay: Compound was tested for its ability to of [125I]- HO-LVA radiolabeled ligand using membranes of CHO cells of human Vasopressin V2 receptor; format: cell-based

T3 sequence (P30518 whole entry): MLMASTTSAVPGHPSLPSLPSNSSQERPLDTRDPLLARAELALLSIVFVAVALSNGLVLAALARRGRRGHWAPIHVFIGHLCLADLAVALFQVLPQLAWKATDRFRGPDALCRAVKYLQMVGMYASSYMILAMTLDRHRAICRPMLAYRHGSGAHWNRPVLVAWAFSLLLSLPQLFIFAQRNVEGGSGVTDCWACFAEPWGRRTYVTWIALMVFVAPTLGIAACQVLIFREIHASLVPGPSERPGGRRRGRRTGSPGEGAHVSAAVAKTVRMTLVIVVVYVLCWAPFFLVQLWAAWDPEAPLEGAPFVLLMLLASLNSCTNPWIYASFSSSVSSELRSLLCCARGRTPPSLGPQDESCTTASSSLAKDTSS
Vasopressin V1a receptor, sequence (P37288 whole entry): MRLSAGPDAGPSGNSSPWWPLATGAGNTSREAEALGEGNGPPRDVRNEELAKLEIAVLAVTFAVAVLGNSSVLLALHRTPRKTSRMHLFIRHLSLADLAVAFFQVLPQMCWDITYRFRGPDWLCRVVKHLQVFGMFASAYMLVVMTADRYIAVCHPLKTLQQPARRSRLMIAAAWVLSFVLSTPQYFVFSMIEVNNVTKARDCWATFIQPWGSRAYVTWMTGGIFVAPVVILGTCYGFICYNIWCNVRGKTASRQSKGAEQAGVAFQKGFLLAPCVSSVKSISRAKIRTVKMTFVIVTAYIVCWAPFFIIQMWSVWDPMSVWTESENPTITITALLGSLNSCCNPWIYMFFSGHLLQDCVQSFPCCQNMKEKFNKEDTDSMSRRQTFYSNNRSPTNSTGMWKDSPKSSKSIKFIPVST

Row | SMILES | Ki (Vasopressin V1a receptor) [nM] | Ki (Oxytocin receptor) [nM] | also measured
1 | COc1ccc(C[C@@H](NC(=O)Cc2ccccc2)C(=O)N[C@@H](Cc2ccccc2)C(=O)N[C@@H](CCC(N)=O)C(=O)N[C@@H](CC(N)=O)C(=O)N[C@@H](CCCN=C(N)N)C(=O)N2CCC[C@H]2C(=O)N[C@@H](CCCN=C(N)N)C(N)=O)cc1 | – | – | Ki (Oxytocin receptor; cho): 1.1 nM; Ki (Vasopressin V1b receptor [1]; cho): 9.4 nM; Ki (Vasopressin V2 receptor [2]; cho): 282 nM; Ki (Vasopressin V1a receptor; cho): 0.8 nM
2 | COc1ccc(C[C@@H](NC(=O)CCc2ccc(O)cc2)C(=O)N[C@@H](Cc2ccccc2)C(=O)N[C@@H](CCC(N)=O)C(=O)N[C@@H](CC(N)=O)C(=O)N[C@@H](CCCCNC(=O)c2ccc3c(c2)C2(OC3=O)c3ccc(N(C)C)cc3Oc3cc(N(C)C)ccc32)C(=O)N2CCC[C@H]2C(=O)N[C@@H](CCCNC(=N)N)C(N)=O)cc1 | 3.3 | – | –
3 | COc1ccc(C[C@@H](NC(=O)CCc2ccc(O)cc2)C(=O)N[C@@H](Cc2ccccc2)C(=O)N[C@@H](CCC(N)=O)C(=O)N[C@@H](CC(N)=O)C(=O)N[C@@H](CCCCNC(=O)c2ccc3c(c2)C(=O)OC32c3ccc(N(C)C)cc3Oc3cc(N(C)C)ccc32)C(=O)N2CCC[C@H]2C(=O)N[C@@H](CCCNC(=N)N)C(N)=O)cc1 | 1.3 | – | –
4 | CCN(CC)c1ccc2c(-c3ccccc3C(=O)N[C@H](Cc3ccc(OC)cc3)C(=O)N[C@@H](Cc3ccccc3)C(=O)N[C@@H](CCC(N)=O)C(=O)N[C@@H](CC(N)=O)C(=O)N[C@@H](CCCNC(=N)N)C(=O)N3CCC[C@H]3C(=O)N[C@@H](CCCNC(=N)N)C(=O)N[C@@H](Cc3ccc(O)cc3)C(N)=O)c3ccc(=[N+](CC)CC)cc-3oc2c1 | – | – | Ki (Vasopressin V1a receptor; cho): > 500 nM
5 | COc1ccc(C[C@@H](NC(=O)CCc2ccc(O)cc2)C(=O)N[C@@H](Cc2ccccc2)C(=O)N[C@@H](CCC(N)=O)C(=O)N[C@@H](CC(N)=O)C(=O)N[C@@H](CCCCNC(=O)c2ccc3c(c2)C(=O)OC32c3ccc(O)cc3Oc3cc(O)ccc32)C(=O)N2CCC[C@H]2C(=O)N[C@@H](CCCNC(=N)N)C(N)=O)cc1 | 5.6 | – | –
6 | COc1ccc(C[C@@H](NC(=O)CCc2ccc(O)cc2)C(=O)N[C@@H](Cc2ccccc2)C(=O)N[C@@H](CCC(N)=O)C(=O)N[C@@H](CC(N)=O)C(=O)N[C@@H](CCCNC(=N)N)C(=O)N2CCC[C@H]2C(=O)N[C@@H](CCCCNC(=O)c2ccc3c(c2)C(=O)OC32c3ccc(O)cc3Oc3cc(O)ccc32)C(N)=O)cc1 | 0.17 | 1.6 | Ki (Vasopressin V1b receptor [1]): 142 nM; Ki (Vasopressin V2 receptor [2]): 9200 nM
7 | COc1ccc(C[C@@H](NC(=O)CCc2ccc(O)cc2)C(=O)N[C@@H](Cc2ccccc2)C(=O)N[C@@H](CCC(N)=O)C(=O)N[C@@H](CC(N)=O)C(=O)N[C@@H](CCCNC(=N)N)C(=O)N2CCC[C@H]2C(=O)N[C@@H](CCCCNC(=O)c2ccc3c(c2)C2(OC3=O)c3ccc(O)cc3Oc3cc(O)ccc32)C(N)=O)cc1 | 0.23 | – | –
8 | COc1ccc(C[C@@H](NC(=O)CCc2ccc(O)cc2)C(=O)N[C@@H](Cc2ccccc2)C(=O)N[C@@H](CCC(N)=O)C(=O)N[C@@H](CC(N)=O)C(=O)N[C@@H](CCCNC(=N)N)C(=O)N2CCC[C@H]2C(=O)N[C@@H](CCCCNC(=O)c2ccc3c(c2)C2(OC3=O)c3ccc(N(C)C)cc3Oc3cc(N(C)C)ccc32)C(N)=O)cc1 | 0.17 | – | –
9 | COc1ccc(C[C@@H](NC(=O)CCc2ccc(O)cc2)C(=O)N[C@@H](Cc2ccccc2)C(=O)N[C@@H](CCC(N)=O)C(=O)N[C@@H](CC(N)=O)C(=O)N[C@@H](CCCNC(=N)N)C(=O)N2CCC[C@H]2C(=O)N[C@@H](CCCCNC(=O)c2ccc3c(c2)C(=O)OC32c3ccc(N(C)C)cc3Oc3cc(N(C)C)ccc32)C(N)=O)cc1 | 0.07 | 1.2 | Ki (Vasopressin V1b receptor [1]): 27 nM; Ki (Vasopressin V2 receptor [2]): 7500 nM
10 | COc1ccc(C[C@@H](NC(=O)Cc2ccc(O)cc2)C(=O)N[C@@H](Cc2ccccc2)C(=O)N[C@@H](CCC(N)=O)C(=O)N[C@@H](CC(N)=O)C(=O)N[C@@H](CCCN=C(N)N)C(=O)N2CCC[C@H]2C(=O)N[C@@H](CCCN=C(N)N)C(N)=O)cc1 (X1-[dY](Me)FQNRPR-NH2) | 0.08 | 2.7 | Ki (Vasopressin V1b receptor [3]): 5.9 nM; Ki (Vasopressin V2 receptor [4]): 137 nM
